Measurements published in paper PMC11299136 (ACS Applied Materials & Interfaces, 2024).

What was measured:
[1] = Temperature-dependent circular dichroism; type: physicochemical
How it was run: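 Proteins were either diluted in PBS or dispersed in PFOc with 1 mM dispersant. The aqueous samples were heated between 40 and 90 °C, with a CD spectrum taken at each temperature. The PFOc dispersions were heat-treated at 40, 55, 70 and 85 °C for 15 min each, then mixed with PBS to elute the protein before CD. Each condition was run in triplicate, and representative spectra were reported.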

bacteria = assay: Control bacterial viability; type: cell-based; conditions: component alone: PFOc mixed with bacterial media, or PD-7 added to PBS
HepG2 cells = assay: Cellular toxicity, MTT assay; type: cell-based, human; conditions: 2–128 μL fluorous solvent added to culture medium, 48 h
How it was run: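 HepG2 cells seeded at 2000 cells/well and allowed to adhere overnight. Dispersant at 10 nM–1 mM in culture medium, or 2–128 μL fluorous solvent added to the medium, for 48 h. Serum-free medium served as the negative control and 20% DMSO in serum-free medium as the positive control. Then 0.5 mg/mL MTT in serum-free medium for 2 h, formazan dissolved in DMSO, A540 read. Viability was normalized between the two controls.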

[2] = dispersed in PFOc using PD-7, heated up to 85 °C

| Molecule | change in secondary structure on heating (CD) [1, 2] | MIC / bacterial viability (bacteria) | toxicity toward human liver cells (HepG2 cells) | change in secondary structure on heating (CD) ([1]; saline (PBS) control formulation, 40–85 °C) |
| --- | --- | --- | --- | --- |
| β-galactosidase | minimal changes in secondary structure | – | – | – |
| FC(F)(F)C(F)(F)C(F)(F)C(F)(F)C(F)(F)C(F)(F)C(F)(F)C(F)(F)F [PFOc, perfluorooctane] | – | no MIC could be calculated | biocompatible | – |
| rabbit serum immunoglobulin [IgG] | minimal changes in secondary structure | – | – | – |
| bovine serum albumin [BSA] | minimal changes in secondary structure | – | – | – |
| bovine trypsin (protein, UniProt P00760 24-246, looked up) Serine protease 1: IVGGYTCGANTVPYQVSLNSGYHFCGGSLINSQWVVSAAHCYKSGIQVRLGEDNINVVEGNEQFISASKSIVHPSYNSNTLNNDIMLIKLKSAASLNSRVASISLPTSCASAGTQCLISGWGNTKSSGTSYPDVLKCLKAPILSDSSCKSAYPGQITSNMFCAGYLEGGKDSCQGDSGGPVVCSGKLQGIVSWGSGCAQKNKPGVYTKVCNYVSWIKQTIASN | minimal changes in secondary structure | – | – | minimal change in structure |
